Reference: ChEMBL document CHEMBL1687750, “Nonclinical pharmacokinetics of oseltamivir and oseltamivir carboxylate in the central nervous system” (Antimicrob Agents Chemother, 2009)
Blank lines part the entries; values can stand above or below the molecule they belong to.

What was measured:
Plasma [1] = assay: Terminal half life in perfused Sprague-Dawley rat plasma assessed as active metabolite oseltamivir carboxylate level at 30 mg/kg, iv; format: ADME, organism-based; set-up: dose 30 mg/kg, route intravenous; conditions: in vivo
Method in brief: (§1)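 Nonfasted Sprague-Dawley rats given 30 mg/kg i.v. in 0.9% NaCl pH 4.0 by tail vein over 20–30 s. Terminal sampling under isoflurane at 5 min, 0.25, 0.5, 1, 2, 4 and 8 h (4–5 rats/time): plasma, CSF, and brain homogenate, with or without saline perfusion. LC-MS/MS. t1/2, Vss and ratios from noncompartmental analysis of pooled composite concentrations.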

Brain [2] = assay: Cmax in non-perfused Sprague-Dawley rat brain assessed as active metabolite oseltamivir carboxylate level at 30 mg/kg, iv; format: ADME, organism-based; set-up: dose 30 mg/kg, route intravenous; conditions: in vivo
Method in brief: (§2)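 Nonfasted adult rats received 30 mg/kg in aqueous 0.9% NaCl (pH 4.0) by slow tail-vein injection over 20–30 s. Groups were sampled at 5 min and 0.25, 0.5, 1, 2, 4 and 8 h, with 4–5 rats per time point, under terminal isoflurane. Blood was taken by heart puncture and CSF from the cisterna magna. Brains were homogenized either unperfused or after transcardial saline perfusion. Samples were assayed by LC-MS/MS, and pooled composite data were analyzed noncompartmentally.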

[3] = Cmax ratio in cerebrospinal fluid to plasma in perfused Sprague-Dawley rat at 30 mg/kg, iv; format: ADME, organism-based, CSF/Plasma; set-up: dose 30 mg/kg, route intravenous; conditions: cerebrospinal fluid and plasma; method in brief: as §2
Plasma [4] = assay: AUC (0 to 8 hrs) after iv dose in perfused Sprague-Dawley rat plasma assessed as active metabolite oseltamivir carboxylate level at 30 mg/kg; conditions: in vivo
Cerebrospinal fluid = assay: Cmax in perfused Sprague-Dawley rat cerebrospinal fluid assessed as active metabolite oseltamivir carboxylate level at 30 mg/kg, iv; format: ADME, organism-based; set-up: dose 30 mg/kg, route intravenous; conditions: in vivo, BLD = below limit of detection; method in brief: as §2
Brain [5] = assay: AUC (0 to 8 hrs) after iv dose in non-perfused Sprague-Dawley rat brain assessed as active metabolite oseltamivir carboxylate level at 30 mg/kg; conditions: in vivo
Brain [6] = assay: Cmax in perfused Sprague-Dawley rat brain assessed as active metabolite oseltamivir carboxylate level at 30 mg/kg, iv; format: ADME, organism-based; set-up: dose 30 mg/kg, route intravenous; conditions: in vivo; method in brief: as §2
[7] = Ratio of drug level in brain to plasma in non-perfused Sprague-Dawley rat at 30 mg/kg, iv; format: ADME, organism-based; set-up: dose 30 mg/kg, route intravenous; conditions: brain and plasma, read-out: BPR; method in brief: as §1
[8] = Prodrug conversion in 42 days old female rat liver S9 fractions assessed as paranitrophenol generation rate assessed per mg of protein per min; format: ADME, subcellular, S9 fraction
Method in brief: (§3)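 Control esterase activity was measured by incubating 100 µM p-nitrophenyl acetate (final) with 0.05 mg rat brain or liver S9 protein in 1.5 ml Tris-HCl pH 7.4 for 1 min at 37°C. Reactions were quenched with acetonitrile, and product was quantified by HPLC-UV against external standards. The no-protein blank rate was subtracted, and rate was expressed per mg protein per min.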

[9] = Prodrug conversion in 42 days old female rat liver S9 fractions assessed as conversion of oseltamivir to oseltamivir carboxylate; format: ADME, subcellular, S9 fraction
Method in brief: (§4)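 Rat brain or liver S9 (9,000 × g supernatant; 1.0 mg protein) was incubated in triplicate with 10 µM 14C-oseltamivir (final) in 100 mM Tris-HCl pH 7.4 for 30 min at 37°C. Reactions were quenched with TCA-acetonitrile, and the fraction converted to OC was measured by radioflow HPLC with fractionation. Rate was calculated as (pmol/ml substrate × fraction hydrolyzed)/(mg protein/ml × time), minus the no-protein background.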

[10] = Prodrug conversion assessed as oseltamivir carboxylate level in presence of Sf9 cell culture supernatant expressing human recombinant HCE2 after 30 mins; format: ADME; conditions: sf9, 0.5 h
Method in brief: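 Culture supernatants from baculovirus-infected Sf9 cells (day 5–7; 1.0 mg/ml protein) were incubated in triplicate with 10 µM 14C-oseltamivir in 100 mM Tris-HCl at 37°C for 30 min. Reactions were quenched with TCA-acetonitrile, then analyzed by HPLC with fraction scintillation counting. Conversion was calculated as OC radioactivity over total radioactivity, corrected for no-enzyme hydrolysis. Wild-type virus and liver S9 served as controls.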

[11] = Prodrug conversion in 7 days old male rat liver S9 fractions assessed as conversion of oseltamivir to oseltamivir carboxylate; format: ADME, subcellular, S9 fraction
Method in brief: (§5)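 S9 from brain or liver (rat S9 made by homogenizing tissue in ~4 ml Tris-sucrose buffer per g, supernatant after 9,000 × g at 10°C; pooled human brain and liver S9 also used), protein by bicinchoninic acid assay. Oseltamivir: triplicate, 10 μM 14C-oseltamivir final, 1.0 mg S9 protein, 100 mM Tris-HCl pH 7.4, 30 min at 37°C, quenched with TCA-acetonitrile.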

[12] = Prodrug conversion in commercial brain S9 fractions assessed as paranitrophenol generation rate assessed per mg of protein per min; format: ADME
[13] = Prodrug conversion in 42 days old male rat brain S9 fractions assessed as paranitrophenol generation rate assessed per mg of protein per min; format: ADME, tissue-based; method in brief: as §3
Plasma [14] = assay: AUC (0 to infinity) in non-perfused Sprague-Dawley rat plasma at 30 mg/kg; conditions: in vivo, iv
LLC-PK1 = assay: Permeability from basolateral to apical side of pig LLC-PK1 cells over expressing human MDR1; format: ADME, cell-based, Sus scrofa
Method in brief: (§6)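 P-gp-transfected LLC-PK1 monolayers received [14C]oseltamivir (0.1–10 mM) plus Lucifer yellow on the apical or basolateral donor side, with or without 1 µM elacridar. Incubation was at 37°C under 5% CO2. The acceptor side was sampled at 0.5–3 h and counted by scintillation. Pe was taken from the 3 h point, without correction for marker flux. Three inserts were used per condition and averaged.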

[15] = Prodrug conversion in human brain S9 fractions assessed as oseltamivir carboxylate generation rate assessed per mg of protein per min; format: ADME; method in brief: as §5
[16] = Clearance in Sprague-Dawley rat at 30 mg/kg, iv; format: ADME, organism-based; set-up: dose 30 mg/kg, route intravenous; conditions: in vivo; method in brief: as §2
[17] = Prodrug conversion in 42 days old female rat brain S9 fractions assessed as oseltamivir carboxylate generation rate assessed per mg of protein per min; format: ADME, tissue-based; method in brief: as §4
[18] = Volume of distribution at steady state in Sprague-Dawley rat at 30 mg/kg, iv; format: ADME, organism-based; set-up: dose 30 mg/kg, route intravenous; conditions: in vivo, read-out: Vdss
Method in brief: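 Nonfasted adult Sprague-Dawley rats received a single 30 mg/kg i.v. bolus in 0.9% NaCl (pH 4.0), injected slowly into the tail vein over 20–30 s. Plasma was sampled by cardiac puncture under isoflurane at 5 min and 0.25, 0.5, 1, 2, 4 and 8 h, with 4–5 rats per time point. Samples were assayed by LC-MS/MS. Vss was estimated by noncompartmental analysis of pooled composite data.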

MDR1 (P-gp, ABCB1) = MDR1 (P-gp, ABCB1) (Homo sapiens, UniProt P08183); assay: Activity of human MDR1-mediated permeability from apical to basolateral side in pig LLC-PK1 cells in presence of P-gp inhibitor elacridar; format: cell-based; conditions: LLC-PK1, with elacridar (concentration not stated), read-out: permeability; method in brief: as §6
[19] = Prodrug conversion in human liver S9 fractions assessed as conversion of oseltamivir to oseltamivir carboxylate; format: ADME, subcellular, S9 fraction; method in brief: as §5
[20] = Prodrug conversion in human liver S9 fractions assessed as paranitrophenol generation rate assessed per mg of protein per min; format: ADME, subcellular, S9 fraction
[21] = Prodrug conversion in 7 days old female rat liver S9 fractions assessed as oseltamivir carboxylate generation rate assessed per mg of protein per min; format: ADME, subcellular, S9 fraction; method in brief: as §5
[22] = Prodrug conversion in commercial liver S9 fractions assessed as paranitrophenol generation rate assessed per mg of protein per min; format: ADME, subcellular, Liver S9 fraction
[23] = Prodrug conversion in commercial brain S9 fractions assessed as conversion of oseltamivir to oseltamivir carboxylate; format: ADME; method in brief: as §5

MDR1 (P-gp, ABCB1), sequence (P08183 whole entry): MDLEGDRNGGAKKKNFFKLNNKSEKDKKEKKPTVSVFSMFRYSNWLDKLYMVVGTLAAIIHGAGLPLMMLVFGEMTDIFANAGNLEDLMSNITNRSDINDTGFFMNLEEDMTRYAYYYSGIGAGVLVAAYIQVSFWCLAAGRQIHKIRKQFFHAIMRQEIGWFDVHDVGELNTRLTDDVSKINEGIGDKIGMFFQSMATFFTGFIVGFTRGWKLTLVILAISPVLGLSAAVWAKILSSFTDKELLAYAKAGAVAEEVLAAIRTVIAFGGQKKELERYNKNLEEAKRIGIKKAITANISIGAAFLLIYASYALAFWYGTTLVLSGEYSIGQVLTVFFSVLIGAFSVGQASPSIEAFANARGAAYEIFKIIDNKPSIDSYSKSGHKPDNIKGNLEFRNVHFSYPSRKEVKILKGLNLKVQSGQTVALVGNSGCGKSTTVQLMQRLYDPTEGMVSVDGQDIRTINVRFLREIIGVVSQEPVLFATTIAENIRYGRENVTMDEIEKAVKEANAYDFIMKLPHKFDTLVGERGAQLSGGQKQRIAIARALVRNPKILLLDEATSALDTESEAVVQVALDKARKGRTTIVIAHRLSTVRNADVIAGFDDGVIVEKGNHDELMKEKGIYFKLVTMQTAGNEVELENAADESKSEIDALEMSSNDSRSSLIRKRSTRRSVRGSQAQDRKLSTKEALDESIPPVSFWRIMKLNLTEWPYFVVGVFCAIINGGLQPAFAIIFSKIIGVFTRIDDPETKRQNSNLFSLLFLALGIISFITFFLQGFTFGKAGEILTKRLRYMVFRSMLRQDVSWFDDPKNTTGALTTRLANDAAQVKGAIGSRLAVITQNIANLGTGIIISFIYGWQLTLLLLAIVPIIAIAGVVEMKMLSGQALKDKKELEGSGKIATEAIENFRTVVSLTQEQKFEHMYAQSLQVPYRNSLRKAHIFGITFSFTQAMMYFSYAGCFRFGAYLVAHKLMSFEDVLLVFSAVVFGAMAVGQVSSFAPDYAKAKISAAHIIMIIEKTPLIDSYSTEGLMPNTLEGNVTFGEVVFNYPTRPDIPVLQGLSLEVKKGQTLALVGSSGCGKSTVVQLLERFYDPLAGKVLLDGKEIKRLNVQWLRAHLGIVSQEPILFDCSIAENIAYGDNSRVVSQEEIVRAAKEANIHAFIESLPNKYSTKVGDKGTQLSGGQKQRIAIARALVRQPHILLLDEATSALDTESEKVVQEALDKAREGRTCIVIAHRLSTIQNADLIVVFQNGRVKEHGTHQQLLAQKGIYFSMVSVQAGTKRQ

- beta t1/2 (Plasma [1]): 1.71 h
- Cmax (Brain [2]): 164 ng/g
- Kp [3]: 0.003
- AUC (Plasma [4]): 12800
- Cmax (Cerebrospinal fluid): BLD
- AUC (Brain [5]): 145
- Cmax (Brain [6]): 75.5 ng/g
- Kp [7]: 0.02
SMILES: CCC(CC)O[C@@H]1C=C(C(=O)O)C[C@H](N)[C@H]1NC(C)=O [OSELTAMIVIR CARBOXYLATE]

- Activity [8]: 1001 nmol
- Activity [9]: 0.41%
- Activity [10]: Not Active
- Activity [11]: 0.1%
- Activity [12]: 49 nmol
- Activity [13]: 112 nmol
- AUC (Plasma [14]): 5330
- Papp (LLC-PK1): 1.01 ×10⁻⁶ cm/s
- Activity [15]: 0.39 pmol/s
- Activity ([15]; BLD = below limit of detection): BLD
- clearance [16]: 93.9 mL/min/kg
- Activity [17]: 0.6 pmol/min/mg
- Vd [18]: 3 L/kg
- Papp A→B (MDR1 (P-gp, ABCB1)): 3.89 ×10⁻⁶ cm/s
- Activity [19]: 3.57%
- Activity [20]: 574 nmol
- Activity [21]: 0.34 pmol/s
- Activity [22]: 482 nmol
- Activity [23]: 0.1%
SMILES: CCOC(=O)C1=C[C@@H](OC(CC)CC)[C@H](NC(C)=O)[C@@H](N)C1 [OSELTAMIVIR]
